In series [1] the test system is Human betaherpesvirus 5. In words: Antiviral activity against human cytomegalovirus 759D100 harboring deletion mutation in UL97 gene and UL54 A987G mutant gene infected in HFF after 8 to 10 days by plaque reduction assay. It counts as functional, organism-based. As to conditions: Human betaherpesvirus 5, 759D100. Put shortly:
(§1)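 Plaque reduction in confluent HFF with six serial dilutions (top 100 μM) and no immunoglobulin added. Virus was adsorbed 1 h on triplicate wells. Cells were incubated 8 days, stained with 0.017% neutral red in PBS, and plaques counted. EC50 is the concentration reducing plaque number by 50%.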
A general note: In a plaque reduction assay, fewer plaques than in the control indicate reduced infectivity or spread.

For series [2], the system named is Human betaherpesvirus 5. Description: Antiviral activity against human cytomegalovirus VR4955 harboring UL54 T700A mutant gene infected in HFF after 8 to 10 days by plaque reduction assay. It counts as functional, organism-based. As to conditions: Human betaherpesvirus 5, VR4955. Put shortly:
as §1

Series [3] deals with Human alphaherpesvirus 2. In words: Antiviral activity against HSV2 infected in BALB/c mouse assessed mean time to virus-induced death at 30 mg/kg, po BID administered 72 hrs post infection. The format is functional.
The subject of series [4] is Human betaherpesvirus 5. Description: Antiviral activity against human cytomegalovirus C8914-6 harboring UL97 I244V, L595F and UL54 L501F mutant gene infected in HFF after 8 to 10 days by plaque reduction assay. It counts as functional, organism-based. To be noted: Human betaherpesvirus 5, C8914-6. Put shortly: as §1
The subject of series [5] is Human betaherpesvirus 5. In words: Antiviral activity against human cytomegalovirus AD169 infected in HFF after 8 to 10 days by plaque reduction assay. The format is functional, organism-based. To be noted: Human betaherpesvirus 5, AD169. The gist of the method:
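Plaque reduction on confluent HFF monolayers in triplicate wells: 1 h adsorption, then six serial compound dilutions (top 100 μM) in MEM with 2% FBS, no immunoglobulin. Incubation was 8 days for HCMV and 10 days for VZV. Plaques were stained with 0.017% neutral red in PBS and counted microscopically. EC50 was interpolated at 50% plaque reduction.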

Series [6] relates to Human alphaherpesvirus 2. In words: Antiviral activity against HSV2 MS infected in HFF after 3 days by plaque reduction assay. The format is functional, organism-based. To be noted: Human alphaherpesvirus 2, MS, 72 h. The gist of the method:
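Confluent primary HFF monolayers (passage <10), triplicate wells, virus dosed at 20–30 plaques/well. Adsorption was 1 h with rocking every 15 min. Six serial dilutions, top 100 μM, were made in MEM with 2% FBS plus pooled human immunoglobulin. After 3 days, wells were stained with 0.1% crystal violet in 20% methanol and plaques counted microscopically. EC50 was interpolated.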

The nature of series [7]: Selectivity index, ratio of CC50 for HFF to EC50 for VZV Ellan infected in HFF.
The nature of series [8]: Selectivity index, ratio of CC50 for HFF to EC50 for […] infected in HFF.
Series [9] has as its system Human alphaherpesvirus 2. In words: Selectivity ratio of EC50 for 4'-thioIDU-resistant HSV2 infected in HFF to EC50 for HSV2 MS infected in HFF. It counts as functional.
Series [10] has as its system Human alphaherpesvirus 1. In words: Antiviral activity against HSV1 B-2006 harboring frameshift mutation at Q185 in TK infected in HFF after 3 days by plaque reduction assay. To be noted: Human alphaherpesvirus 1, B-2006, 72 h. The format is functional, organism-based. The gist of the method: (§2)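 Confluent HFF monolayers (passage <10) were infected in triplicate wells at 20–30 plaques per well, with 1 h adsorption and rocking every 15 min. Six serial dilutions (top 100 μM) were made in MEM with 2% FBS and pooled human immunoglobulin. Cells were incubated 3 days and stained with crystal violet. Plaques were counted, and EC50 was interpolated from plaque reduction.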

Series [11] can be described thus: Selectivity index, ratio of CC50 for HFF to EC50 for human cytomegalovirus AD169 infected in HFF.
Series [12] concerns Human alphaherpesvirus 2. Description: Antiviral activity against HSV2 infected in BALB/c mouse assessed as virus-induced mortality rate at 10 mg/kg, po BID administered 48 hrs post infection. The format is functional.
The next series deals with Human gammaherpesvirus 8. In words: Antiviral activity against Human herpesvirus 8 infected in human BCBL1 cells assessed as inhibition of viral replication after 7 days. It counts as functional, organism-based. As to conditions: Human gammaherpesvirus 8, BCBL1, 168 h. Put shortly: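 BCBL1 cells in RPMI 1640 with 10% FBS, compound diluted in triplicate wells with a top concentration of 100 μM. Lytic infection was induced with phorbol 12-myristate 13-acetate at 100 ng/ml final. After 7 days at 37°C in humidified CO2, viral DNA in total DNA was measured by TaqMan qPCR. EC50 was taken as 50% reduction of viral DNA.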

The subject of series [13] is Human alphaherpesvirus 2. In words: Antiviral activity against HSV2 11680 harboring TK R223H mutant gene infected in HFF after 3 days by plaque reduction assay. The format is functional, organism-based. As to conditions: Human alphaherpesvirus 2, 11680, 72 h. The gist of the method: as §2
The test system of series [14] is Human alphaherpesvirus 2. In words: Antiviral activity against HSV2 infected in BALB/c mouse assessed as virus-induced mortality rate at […], po BID administered 48 hrs post infection. It counts as functional.
Series [15] concerns Human alphaherpesvirus 2. Description: Antiviral activity against HSV2 infected in BALB/c mouse assessed mean time to virus-induced death at 10 mg/kg, po BID administered 24 hrs post infection. The format is functional.
The test system of series [16] is Human alphaherpesvirus 2. In words: Antiviral activity against HSV2 infected in BALB/c mouse assessed as virus-induced mortality rate at […], po BID administered 72 hrs post infection. It counts as functional.
Series [17] relates to Human alphaherpesvirus 1. In words: Antiviral activity against HSV1 SC16-S1 harboring TK A265T/C336Y mutant gene infected in HFF after 3 days by plaque reduction assay. The format is functional, organism-based. As to conditions: Human alphaherpesvirus 1, SC16-S1, 72 h. Put shortly:
as §2

Series [18] concerns Human alphaherpesvirus 2. In words: Antiviral activity against HSV2 infected in BALB/c mouse assessed as virus-induced mortality rate at […], po BID administered 24 hrs post infection. It counts as functional.
A short description of series [19]: Selectivity index, ratio of CC50 for human BCBL1 cells to EC50 for Human herpesvirus 8 infected in human BCBL1 cells. The format is toxicity, cell-based. As to conditions: read-out: Ratio CC50/EC50.
The subject of series [20] is Human alphaherpesvirus 2. In words: Antiviral activity against HSV2 infected in BALB/c mouse assessed as virus-induced mortality rate at 10 mg/kg, po BID administered 72 hrs post infection. The format is functional.
The subject of series [21] is Human betaherpesvirus 5. Description: Antiviral activity against human cytomegalovirus PFAB300 harboring UL54 L724V mutant gene infected in HFF after 8 to 10 days by plaque reduction assay. To be noted: Human betaherpesvirus 5, PFAB300. It counts as functional, organism-based. The gist of the method:
as §1

A further series concerns Human gammaherpesvirus 4. Description: Antiviral activity against Epstein-Barr virus infected in human Akata cells after 72 hrs. It counts as functional, organism-based. As to conditions: human gammaherpesvirus 4, Akata. The gist of the method:
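Akata cells were kept in RPMI 1640 with 10% FBS. Compound ranged 100 to 0.032 μM. Latent cells were induced to lytic infection with 50 μg/ml goat anti-human IgG, and 4 × 10^4 cells were added per well. After 72 h, DNA was alkali/NaCl-denatured, blotted to nylon membrane, and viral DNA quantified by digoxigenin-probe hybridization with anti-hapten antibody detection.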

Series [22] is described as follows: Cytotoxicity against human BCBL1 cells after 3 days by MTS assay. The format is cell-based. (Tetrazolium assays rely on reduction of a dye to a coloured formazan, in cell work by metabolically active cells.)

Bounds are passed on as bounds.

The source of these data is ChEMBL document CHEMBL1649277, “Inhibition of herpesvirus replication by 5-substituted 4'-thiopyrimidine nucleosides” (Antimicrob Agents Chemother, 2009).

What is called EC50 is the concentration that produces a half-maximal response. For orientation: CC50 means the concentration at which the toxic effect on the cells reaches its halfway point. High values mean better tolerance by the cells, low ones harm at low concentration.

In the case of `O=c1[nH]c(=O)n([C@H]2C[C@H](O)[C@@H](CO)S2)cc1I`, the concentration giving a half-maximal response (EC50) is 14 µM with Human betaherpesvirus 5 [1]; 8 µM in the series with Human betaherpesvirus 5 [2]; 43 µM in the series with Human betaherpesvirus 5 [4]; 5.85 µM with Human betaherpesvirus 5 [5]; 0.45 µM in the series on Human alphaherpesvirus 2 [6]; above 444 µM with Human alphaherpesvirus 1 [10]. The EC50 in the series on Human gammaherpesvirus 8 is above 4 µM; with Human alphaherpesvirus 2 [13] it was 246 µM; in the series on Human alphaherpesvirus 1 [17], above 444 µM; with Human betaherpesvirus 5 [21] it was 25 µM; with Human gammaherpesvirus 4, above 0.16 µM. Moreover, the Time in the series with Human alphaherpesvirus 2 [3] was 11.7 days; in the series with Human alphaherpesvirus 2 [15], 9.8 days. Besides, the Ratio CC50/EC50 in series [7] was 35; in series [8], above 1250; in [11], above 17. The “Ratio EC50” value in the series with Human alphaherpesvirus 2 [9] was 108. In addition, the Activity in the series with Human alphaherpesvirus 2 [12] is 73%; with Human alphaherpesvirus 2 [14] it was 93%; in the series on Human alphaherpesvirus 2 [16], 100%; with Human alphaherpesvirus 2 [18], 100%; in the series on Human alphaherpesvirus 2 [20] it was 73%. Further, the selectivity ratio in [19] is below 3.6. The cytotoxic concentration (CC50) at 72 h in series [22] worked out at 14 µM.
